Activity calls are given as the source filed them. The rule behind the calls is not given here.
Experiments:
[1] = Inhibition of p38 assessed as rate of ATF-2 phosphorylation at 10 uM by immunosorbent non-radioactive enzyme assay
How it was run: (§1)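 p38α MAP kinase ELISA-type (immunosorbent, non-radioactive) assay. Enzyme was incubated with ATP at 100 µM, ATF-2 as substrate, and test compound at 10^-5 to 10^-8 M. Activity was read as the rate of ATF-2 phosphorylation. SB203580 served as the reference inhibitor.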

[2] = target: Aurora kinase B (Homo sapiens) (UniProt Q96GD4); test: Inhibition of Aurora B at 10 uM
[3] = target: BDNF/NT-3 growth factors receptor (Homo sapiens) (UniProt Q16620); test: Inhibition of TRKB at 10 uM
[4] = target: T1, NUAK family SNF1-like kinase 1 (Homo sapiens) (UniProt O60285); test: Inhibition of ARK5 at 10 uM
T1 sequence (whole entry): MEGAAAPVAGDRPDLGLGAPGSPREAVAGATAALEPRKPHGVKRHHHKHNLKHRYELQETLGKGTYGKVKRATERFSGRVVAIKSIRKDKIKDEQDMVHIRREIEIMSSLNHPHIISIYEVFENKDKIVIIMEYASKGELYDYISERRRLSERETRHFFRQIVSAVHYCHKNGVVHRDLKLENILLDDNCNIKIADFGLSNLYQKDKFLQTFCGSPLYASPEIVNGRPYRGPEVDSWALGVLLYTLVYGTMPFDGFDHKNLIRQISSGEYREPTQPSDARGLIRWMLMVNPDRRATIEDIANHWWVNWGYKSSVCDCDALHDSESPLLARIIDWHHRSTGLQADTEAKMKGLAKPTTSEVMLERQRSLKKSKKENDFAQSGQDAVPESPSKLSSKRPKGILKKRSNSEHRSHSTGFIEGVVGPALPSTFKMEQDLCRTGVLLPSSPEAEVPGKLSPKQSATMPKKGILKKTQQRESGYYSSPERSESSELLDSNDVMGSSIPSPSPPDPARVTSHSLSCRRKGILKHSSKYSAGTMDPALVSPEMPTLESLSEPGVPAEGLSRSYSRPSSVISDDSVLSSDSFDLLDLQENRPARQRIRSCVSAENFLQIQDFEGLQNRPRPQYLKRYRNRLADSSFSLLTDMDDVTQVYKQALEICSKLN

[5] = target: Focal adhesion kinase 1 (Homo sapiens) (UniProt Q05397); test: Inhibition of FAK at 10 uM
Chain of Focal adhesion kinase 1 (Homo sapiens) (Q05397 2-1052 limits assumed): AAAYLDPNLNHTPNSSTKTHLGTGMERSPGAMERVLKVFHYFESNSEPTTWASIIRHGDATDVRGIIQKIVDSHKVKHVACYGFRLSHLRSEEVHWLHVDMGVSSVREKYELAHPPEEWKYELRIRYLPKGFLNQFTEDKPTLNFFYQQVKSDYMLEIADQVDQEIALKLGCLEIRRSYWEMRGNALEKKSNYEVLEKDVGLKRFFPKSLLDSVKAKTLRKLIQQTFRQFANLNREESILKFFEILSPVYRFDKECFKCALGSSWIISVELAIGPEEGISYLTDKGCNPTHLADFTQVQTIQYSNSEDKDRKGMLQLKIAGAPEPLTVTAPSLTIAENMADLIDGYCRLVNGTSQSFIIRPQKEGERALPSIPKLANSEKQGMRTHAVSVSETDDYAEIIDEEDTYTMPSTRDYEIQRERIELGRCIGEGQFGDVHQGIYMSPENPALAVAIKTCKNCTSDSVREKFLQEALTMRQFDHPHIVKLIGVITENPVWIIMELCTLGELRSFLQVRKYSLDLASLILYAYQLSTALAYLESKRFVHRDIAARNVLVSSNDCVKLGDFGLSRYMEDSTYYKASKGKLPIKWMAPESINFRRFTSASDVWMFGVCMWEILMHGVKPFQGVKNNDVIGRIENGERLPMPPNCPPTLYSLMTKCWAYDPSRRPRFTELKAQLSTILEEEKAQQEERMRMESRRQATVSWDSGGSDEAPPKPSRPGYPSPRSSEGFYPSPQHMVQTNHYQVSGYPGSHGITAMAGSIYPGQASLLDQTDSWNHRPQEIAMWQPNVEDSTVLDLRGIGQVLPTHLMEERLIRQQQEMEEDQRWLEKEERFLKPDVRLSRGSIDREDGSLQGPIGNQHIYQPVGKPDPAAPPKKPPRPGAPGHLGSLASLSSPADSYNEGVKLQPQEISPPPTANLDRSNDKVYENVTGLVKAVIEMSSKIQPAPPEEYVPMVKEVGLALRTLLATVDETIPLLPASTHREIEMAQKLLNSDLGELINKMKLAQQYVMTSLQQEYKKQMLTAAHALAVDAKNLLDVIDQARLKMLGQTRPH

[6] = target: Serine/threonine-protein kinase PLK1 (Homo sapiens) (UniProt P53350); test: Inhibition of PLK1 at 10 uM
Chain of Serine/threonine-protein kinase PLK1 (Homo sapiens) (P53350 whole entry): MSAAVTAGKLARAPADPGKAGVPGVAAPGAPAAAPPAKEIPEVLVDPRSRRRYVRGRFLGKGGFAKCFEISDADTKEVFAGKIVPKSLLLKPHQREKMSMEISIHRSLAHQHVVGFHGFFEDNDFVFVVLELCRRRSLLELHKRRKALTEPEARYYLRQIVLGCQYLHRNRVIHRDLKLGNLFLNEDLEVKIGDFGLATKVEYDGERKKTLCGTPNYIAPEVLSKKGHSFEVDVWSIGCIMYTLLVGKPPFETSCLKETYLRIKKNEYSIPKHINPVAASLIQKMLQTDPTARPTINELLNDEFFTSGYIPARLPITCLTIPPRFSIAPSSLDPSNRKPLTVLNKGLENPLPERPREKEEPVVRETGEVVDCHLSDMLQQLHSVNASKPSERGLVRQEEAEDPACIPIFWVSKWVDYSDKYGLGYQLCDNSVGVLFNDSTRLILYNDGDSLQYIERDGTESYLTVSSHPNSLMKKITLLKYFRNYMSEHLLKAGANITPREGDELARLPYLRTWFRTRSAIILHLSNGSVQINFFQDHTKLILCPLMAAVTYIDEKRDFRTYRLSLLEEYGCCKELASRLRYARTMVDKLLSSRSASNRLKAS

[7] = target: Hepatocyte growth factor receptor (Homo sapiens) (UniProt P08581); test: Inhibition of MET at 10 uM
[8] = target: T2, Serine/threonine-protein kinase PLK4 (Homo sapiens) (UniProt O00444); test: Inhibition of SAK at 10 uM
T2 sequence (whole entry): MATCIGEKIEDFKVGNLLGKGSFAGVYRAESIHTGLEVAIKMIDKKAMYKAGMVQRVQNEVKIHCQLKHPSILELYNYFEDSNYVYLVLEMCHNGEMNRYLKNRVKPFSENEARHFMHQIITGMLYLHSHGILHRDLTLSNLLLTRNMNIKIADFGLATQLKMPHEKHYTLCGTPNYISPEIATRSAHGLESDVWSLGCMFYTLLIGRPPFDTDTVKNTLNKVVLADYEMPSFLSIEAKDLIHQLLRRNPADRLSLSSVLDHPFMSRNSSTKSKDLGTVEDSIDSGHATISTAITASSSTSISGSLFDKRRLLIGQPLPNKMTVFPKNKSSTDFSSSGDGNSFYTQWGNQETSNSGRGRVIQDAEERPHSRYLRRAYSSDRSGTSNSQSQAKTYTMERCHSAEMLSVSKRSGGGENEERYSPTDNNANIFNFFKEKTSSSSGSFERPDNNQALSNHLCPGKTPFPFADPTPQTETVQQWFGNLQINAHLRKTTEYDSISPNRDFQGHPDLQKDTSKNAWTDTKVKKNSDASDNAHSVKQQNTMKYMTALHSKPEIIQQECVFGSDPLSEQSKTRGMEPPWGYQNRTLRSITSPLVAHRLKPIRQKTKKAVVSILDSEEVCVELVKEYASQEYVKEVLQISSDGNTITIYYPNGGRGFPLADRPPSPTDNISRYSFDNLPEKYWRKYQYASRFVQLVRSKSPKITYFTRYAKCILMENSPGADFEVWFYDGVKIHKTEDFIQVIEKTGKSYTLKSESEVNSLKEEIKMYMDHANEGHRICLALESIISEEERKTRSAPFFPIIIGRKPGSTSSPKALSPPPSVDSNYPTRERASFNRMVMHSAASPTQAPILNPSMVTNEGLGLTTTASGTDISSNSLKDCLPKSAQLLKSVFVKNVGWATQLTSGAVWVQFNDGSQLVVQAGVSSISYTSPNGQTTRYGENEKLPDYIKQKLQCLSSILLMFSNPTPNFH

[9] = target: Serine/threonine-protein kinase N1 (Homo sapiens) (UniProt Q16512); test: Inhibition of PRK1 at 10 uM
[10] = target: Casein kinase II subunit alpha (Homo sapiens) (UniProt P68400); test: Inhibition of CK2alpha1 at 10 uM
[11] = tested on: Serine/threonine-protein kinase B-raf (Homo sapiens), P15056 [V600E]; test: Inhibition of B-Raf V600E mutant at 10 uM
Chain of Serine/threonine-protein kinase B-raf (Homo sapiens), P15056 [V600E] (P15056 whole entry V600E): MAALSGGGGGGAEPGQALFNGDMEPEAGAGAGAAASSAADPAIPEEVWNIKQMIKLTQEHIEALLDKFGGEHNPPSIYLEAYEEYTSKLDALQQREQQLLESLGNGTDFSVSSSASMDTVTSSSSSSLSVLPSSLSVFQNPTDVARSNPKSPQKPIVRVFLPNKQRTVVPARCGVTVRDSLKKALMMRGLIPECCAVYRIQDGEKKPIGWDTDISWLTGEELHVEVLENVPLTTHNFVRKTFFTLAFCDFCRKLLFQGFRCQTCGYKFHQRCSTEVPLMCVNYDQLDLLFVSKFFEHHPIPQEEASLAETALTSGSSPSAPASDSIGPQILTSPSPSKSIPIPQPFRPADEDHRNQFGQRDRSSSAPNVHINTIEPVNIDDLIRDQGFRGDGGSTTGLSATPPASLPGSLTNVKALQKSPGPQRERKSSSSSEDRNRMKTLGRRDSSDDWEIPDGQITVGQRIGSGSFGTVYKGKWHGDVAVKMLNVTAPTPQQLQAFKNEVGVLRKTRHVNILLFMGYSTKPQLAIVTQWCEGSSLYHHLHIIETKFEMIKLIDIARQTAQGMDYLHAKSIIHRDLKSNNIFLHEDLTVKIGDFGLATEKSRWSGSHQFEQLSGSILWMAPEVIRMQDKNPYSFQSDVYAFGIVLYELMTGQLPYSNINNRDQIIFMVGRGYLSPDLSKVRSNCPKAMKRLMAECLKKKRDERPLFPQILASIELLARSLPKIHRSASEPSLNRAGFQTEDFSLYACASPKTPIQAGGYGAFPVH

[12] = target: Tyrosine-protein kinase receptor UFO (Homo sapiens) (UniProt P30530); test: Inhibition of AXL at 10 uM
[13] = target: Insulin receptor (Homo sapiens) (UniProt P06213); test: Inhibition of INSR at 10 uM
[14] = target: Insulin-like growth factor 1 receptor (Homo sapiens) (UniProt P08069); test: Inhibition of IGF1R at 10 uM
Chain of Insulin-like growth factor 1 receptor (Homo sapiens) (P08069 31-736 limits assumed): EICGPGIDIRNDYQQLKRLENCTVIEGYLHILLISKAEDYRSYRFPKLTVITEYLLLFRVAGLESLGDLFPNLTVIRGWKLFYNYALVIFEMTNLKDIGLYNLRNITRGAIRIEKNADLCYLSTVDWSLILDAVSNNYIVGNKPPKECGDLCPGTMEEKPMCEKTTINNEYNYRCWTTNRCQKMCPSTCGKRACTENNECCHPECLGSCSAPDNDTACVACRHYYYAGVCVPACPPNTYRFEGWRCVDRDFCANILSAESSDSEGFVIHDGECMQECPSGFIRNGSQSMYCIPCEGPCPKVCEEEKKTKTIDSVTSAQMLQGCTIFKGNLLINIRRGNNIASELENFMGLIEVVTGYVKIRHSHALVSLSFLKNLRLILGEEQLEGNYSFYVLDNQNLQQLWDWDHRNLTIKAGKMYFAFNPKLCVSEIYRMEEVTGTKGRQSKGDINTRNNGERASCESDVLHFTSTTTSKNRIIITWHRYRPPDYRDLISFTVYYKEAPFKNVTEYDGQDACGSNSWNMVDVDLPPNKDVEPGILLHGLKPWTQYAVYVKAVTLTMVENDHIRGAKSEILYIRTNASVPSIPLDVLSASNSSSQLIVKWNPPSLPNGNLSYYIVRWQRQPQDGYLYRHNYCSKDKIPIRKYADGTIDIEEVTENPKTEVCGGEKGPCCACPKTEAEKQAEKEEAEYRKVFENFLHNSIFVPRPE
Chain of Insulin-like growth factor 1 receptor (Homo sapiens) (P08069 741-1367 limits assumed): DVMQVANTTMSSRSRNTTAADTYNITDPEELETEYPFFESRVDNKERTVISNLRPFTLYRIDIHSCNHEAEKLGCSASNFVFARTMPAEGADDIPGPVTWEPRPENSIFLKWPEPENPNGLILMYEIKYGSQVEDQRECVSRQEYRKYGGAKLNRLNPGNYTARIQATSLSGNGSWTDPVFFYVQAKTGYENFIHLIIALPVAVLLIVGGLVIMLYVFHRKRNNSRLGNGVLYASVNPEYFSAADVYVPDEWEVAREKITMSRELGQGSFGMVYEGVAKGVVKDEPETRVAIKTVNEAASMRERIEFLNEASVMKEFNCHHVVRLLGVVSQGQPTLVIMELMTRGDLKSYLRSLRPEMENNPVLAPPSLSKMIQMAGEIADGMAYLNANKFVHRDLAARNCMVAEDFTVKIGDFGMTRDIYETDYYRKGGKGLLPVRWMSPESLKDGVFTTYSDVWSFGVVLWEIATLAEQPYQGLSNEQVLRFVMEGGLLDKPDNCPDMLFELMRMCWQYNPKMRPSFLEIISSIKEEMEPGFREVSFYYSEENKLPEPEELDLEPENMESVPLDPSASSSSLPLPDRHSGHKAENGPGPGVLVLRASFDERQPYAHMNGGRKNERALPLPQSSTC

[15] = target: Proto-oncogene tyrosine-protein kinase Src (Homo sapiens) (UniProt P12931); test: Inhibition of SRC at 10 uM
Chain of Proto-oncogene tyrosine-protein kinase Src (Homo sapiens) (P12931 2-536 limits assumed): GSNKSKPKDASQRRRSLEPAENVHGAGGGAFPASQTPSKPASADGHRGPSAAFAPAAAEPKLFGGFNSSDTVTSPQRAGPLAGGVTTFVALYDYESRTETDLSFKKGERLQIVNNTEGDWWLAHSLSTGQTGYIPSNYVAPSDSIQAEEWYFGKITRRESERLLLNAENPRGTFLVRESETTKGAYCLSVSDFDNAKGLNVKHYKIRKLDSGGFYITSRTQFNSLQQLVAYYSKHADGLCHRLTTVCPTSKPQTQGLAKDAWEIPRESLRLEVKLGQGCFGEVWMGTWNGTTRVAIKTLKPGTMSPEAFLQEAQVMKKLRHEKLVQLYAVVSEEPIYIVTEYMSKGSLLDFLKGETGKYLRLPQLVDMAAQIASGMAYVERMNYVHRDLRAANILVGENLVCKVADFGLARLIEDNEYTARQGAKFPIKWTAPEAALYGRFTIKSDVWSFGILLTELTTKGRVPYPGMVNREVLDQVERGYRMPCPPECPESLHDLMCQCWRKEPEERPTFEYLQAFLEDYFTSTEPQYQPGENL

[16] = target: Vascular endothelial growth factor receptor 2 (Homo sapiens) (UniProt P35968); test: Inhibition of VGFR2 at 10 uM
[17] = target: RAC-alpha serine/threonine-protein kinase (Homo sapiens) (UniProt P31749); test: Inhibition of AKT1 at 10 uM
Chain of RAC-alpha serine/threonine-protein kinase (Homo sapiens) (P31749 whole entry): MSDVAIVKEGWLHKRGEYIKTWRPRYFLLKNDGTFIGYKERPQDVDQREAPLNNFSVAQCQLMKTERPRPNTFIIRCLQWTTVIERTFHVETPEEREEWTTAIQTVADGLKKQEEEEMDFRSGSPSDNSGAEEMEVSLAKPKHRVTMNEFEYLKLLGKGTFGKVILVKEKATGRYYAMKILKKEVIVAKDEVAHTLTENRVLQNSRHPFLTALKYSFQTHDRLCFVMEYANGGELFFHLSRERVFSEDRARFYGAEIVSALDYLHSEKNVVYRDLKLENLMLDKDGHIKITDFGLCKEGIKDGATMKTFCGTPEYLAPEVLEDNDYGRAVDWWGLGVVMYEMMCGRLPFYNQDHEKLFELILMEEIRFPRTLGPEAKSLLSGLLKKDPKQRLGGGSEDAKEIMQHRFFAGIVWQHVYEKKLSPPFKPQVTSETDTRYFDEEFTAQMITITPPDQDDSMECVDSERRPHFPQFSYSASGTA

[18] = Inhibition of p38 assessed as rate of ATF-2 phosphorylation by immunosorbent non-radioactive enzyme assay; how it was run: as §1

inhibition [1]	inhibition [2]	inhibition [3]	inhibition [4]	inhibition [5]	inhibition [6]	inhibition [7]	inhibition [8]	inhibition [9]	inhibition [10]	inhibition [11]	inhibition [12]	inhibition [13]	inhibition [14]	inhibition [15]	inhibition [16]	inhibition [17]	IC50 [18]	Compound
32%																		O=C1Cc2ccccc2Oc2c(Nc3ccccc3)cccc21
37%																		Nc1ccccc1Nc1cccc2c1Oc1ccccc1CC2=O
46%																		Nc1cc(F)ccc1Nc1ccc2c(c1)C(=O)Cc1ccccc1O2
25%																		O=C1Cc2ccccc2Oc2ccc(Nc3ccccc3)cc21
36%																		Nc1ccccc1Nc1ccc2c(c1)C(=O)Cc1ccccc1O2
47%	inactive	inactive	inactive	inactive	inactive	inactive	inactive	inactive	inactive	inactive	inactive	inactive	inactive	inactive	inactive	inactive		O=C1Cc2cc(Nc3ccccc3)ccc2Cc2ccccc21
	inactive	inactive	inactive	inactive	inactive	inactive	inactive	inactive	inactive	inactive	inactive	inactive	inactive	inactive	inactive	inactive	4.01 µM	Nc1ccccc1Nc1ccc2c(c1)C(=O)Cc1ccccc1C2
12%																		O=C1Cc2ccccc2Oc2c(Nc3ccc(F)cc3F)cccc21
47%																		O=C1Cc2ccccc2Cc2c(Nc3ccccc3)cccc21

The remaining lines, values behind:

Compound	inhibition [1]	inhibition [2]	inhibition [3]	inhibition [4]	inhibition [5]	inhibition [6]	inhibition [7]	inhibition [8]	inhibition [9]	inhibition [10]	inhibition [11]	inhibition [12]	inhibition [13]	inhibition [14]	inhibition [15]	inhibition [16]	inhibition [17]	IC50 [18]
O=C1Cc2ccccc2Cc2cc(-c3ccccc3)ccc21	43%	inactive	inactive	inactive	inactive	inactive	inactive	inactive	inactive	inactive	inactive	inactive	inactive	inactive	inactive	inactive	inactive	
Nc1ccc(Nc2ccc3c(c2)Cc2ccccc2CC3=O)cc1	15%	inactive	inactive	inactive	inactive	inactive	inactive	inactive	inactive	inactive	inactive	inactive	inactive	inactive	inactive	inactive	inactive	
Nc1cc(F)ccc1Nc1ccc2c(c1)CC(=O)c1ccccc1C2		inactive	inactive	inactive	inactive	inactive	inactive	inactive	inactive	inactive	inactive	inactive	inactive	inactive	inactive	inactive	inactive	0.98 µM
O=C1Cc2ccccc2Cc2ccc(Nc3ccc(F)cc3F)cc21	44%																	
O=C1Cc2ccccc2Cc2cc(NCc3ccccc3)ccc21	9%	inactive	inactive	inactive	inactive	inactive	inactive	inactive	inactive	inactive	inactive	inactive	inactive	inactive	inactive	inactive	inactive	
O=C1Cc2ccccc2Cc2c(Nc3ccc(F)cc3F)cccc21	6%																	
O=C1Cc2ccccc2Cc2cc(Nc3ccccc3)ccc21		inactive	inactive	inactive	inactive	inactive	inactive	inactive	inactive	inactive	inactive	inactive	inactive	inactive	inactive	inactive	inactive	1.75 µM
